The results in this text go back to ChEMBL document CHEMBL4041524, “Synthesis and Characterization of a Novel γ-Aminobutyric Acid Type A (GABAA) Receptor Ligand That Combines Outstanding Metabolic Stability, Pharmacokinetics, and Anxiolytic Efficacy” (J Med Chem, 2016).

pEC50: −log10 of the molar value. Calls of active or inactive are those of the source. No cut-off for these calls is given here.

Series [1] addresses T1, GABA-A receptor; alpha-3/beta-3/gamma-2 (Homo sapiens, UniProt P18507+P28472+P34903).
T1 sequence (P18507 whole entry): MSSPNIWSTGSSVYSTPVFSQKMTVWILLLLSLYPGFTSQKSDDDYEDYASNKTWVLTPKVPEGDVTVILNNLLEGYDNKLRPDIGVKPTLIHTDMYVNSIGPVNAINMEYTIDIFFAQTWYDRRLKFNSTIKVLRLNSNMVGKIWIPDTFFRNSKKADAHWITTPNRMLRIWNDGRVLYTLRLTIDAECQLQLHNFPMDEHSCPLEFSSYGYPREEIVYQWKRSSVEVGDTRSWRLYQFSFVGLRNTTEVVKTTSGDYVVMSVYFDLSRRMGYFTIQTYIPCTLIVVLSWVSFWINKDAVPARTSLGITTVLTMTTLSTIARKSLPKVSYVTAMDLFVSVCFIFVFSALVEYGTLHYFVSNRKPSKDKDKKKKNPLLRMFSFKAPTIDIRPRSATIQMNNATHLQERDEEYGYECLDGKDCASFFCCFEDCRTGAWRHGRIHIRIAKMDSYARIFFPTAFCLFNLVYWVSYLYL
T1 sequence (P28472 whole entry): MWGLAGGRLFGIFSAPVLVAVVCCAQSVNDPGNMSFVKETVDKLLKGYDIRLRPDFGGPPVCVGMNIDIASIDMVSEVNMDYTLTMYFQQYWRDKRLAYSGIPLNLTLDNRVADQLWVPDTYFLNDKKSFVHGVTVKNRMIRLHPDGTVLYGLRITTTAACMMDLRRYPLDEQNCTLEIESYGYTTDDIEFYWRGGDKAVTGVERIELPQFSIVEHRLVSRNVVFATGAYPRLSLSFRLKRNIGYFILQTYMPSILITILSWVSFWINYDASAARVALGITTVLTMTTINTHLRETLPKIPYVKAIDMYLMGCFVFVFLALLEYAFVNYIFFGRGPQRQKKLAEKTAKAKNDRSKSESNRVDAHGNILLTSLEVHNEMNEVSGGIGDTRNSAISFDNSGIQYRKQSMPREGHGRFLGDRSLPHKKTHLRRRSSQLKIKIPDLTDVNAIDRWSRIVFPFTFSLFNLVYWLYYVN
T1 sequence (P34903 whole entry): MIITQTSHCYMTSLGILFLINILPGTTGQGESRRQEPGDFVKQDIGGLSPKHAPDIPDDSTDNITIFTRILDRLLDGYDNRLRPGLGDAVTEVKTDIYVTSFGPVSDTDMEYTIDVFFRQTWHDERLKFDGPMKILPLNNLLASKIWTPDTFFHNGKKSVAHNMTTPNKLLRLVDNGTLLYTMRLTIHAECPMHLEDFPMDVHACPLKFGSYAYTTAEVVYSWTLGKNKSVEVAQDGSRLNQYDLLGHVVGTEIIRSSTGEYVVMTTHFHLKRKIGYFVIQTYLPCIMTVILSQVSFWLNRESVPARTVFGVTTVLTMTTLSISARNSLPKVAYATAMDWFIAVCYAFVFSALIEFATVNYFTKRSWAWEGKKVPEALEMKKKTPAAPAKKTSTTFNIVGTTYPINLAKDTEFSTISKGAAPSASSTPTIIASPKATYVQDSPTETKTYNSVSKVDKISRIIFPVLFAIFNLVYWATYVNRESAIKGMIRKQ
The series can be described thus: Binding affinity to human GABAA alpha3beta3gamma2 receptor expressed in HEK293 cells assessed as GABA-induced membrane potential change preincubated for 3 mins followed by addition of GABA measured after 3 mins by FLIPR assay. In kind it is cell-based. The essentials:
(§1)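 Stably transfected HEK293T cells expressing α1β3γ2 (n = 2) or α3β3γ2 (n = 1) GABAARs. Membrane potential was read as fluorescence changes on a FLIPR Tetra, and EC50 was derived.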

Series [2] relates to Liver. Description: Metabolic stability in human liver microsomes assessed as compound remaining at 4 uM measured after 30 mins in presence of NADPH by LC-MS/MS analysis. In kind it is ADME, microsome. The conditions noted are these: 0.5 h. The procedure, abridged:
(§2)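 Human, mouse or rat liver microsomes were incubated with compound at 4 μM final for 30 min at 37 °C (n = 1). Percent of parent remaining was quantified by LC-MS/MS.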
(In general: Liver microsomes are a subcellular fraction often used to study metabolism.)

Series [3] deals with Liver. The series can be described thus: Metabolic stability in mouse liver microsomes assessed as compound remaining at 4 uM measured after 30 mins in presence of NADPH by LC-MS/MS analysis. It is filed as ADME, microsome. The conditions noted are these: 0.5 h. The essentials: as §2
The test system of series [4] is Liver. The series can be described thus: Metabolic stability in rat liver microsomes assessed as compound remaining at 4 uM measured after 30 mins in presence of NADPH by LC-MS/MS analysis. In kind it is ADME, microsome. The note with it: 0.5 h. The essentials: as §2
The target of series [5] is T2, GABA-A receptor; alpha-1/beta-3/gamma-2 (Homo sapiens, UniProt P14867+P18507+P28472).
T2 sequence (P14867 whole entry): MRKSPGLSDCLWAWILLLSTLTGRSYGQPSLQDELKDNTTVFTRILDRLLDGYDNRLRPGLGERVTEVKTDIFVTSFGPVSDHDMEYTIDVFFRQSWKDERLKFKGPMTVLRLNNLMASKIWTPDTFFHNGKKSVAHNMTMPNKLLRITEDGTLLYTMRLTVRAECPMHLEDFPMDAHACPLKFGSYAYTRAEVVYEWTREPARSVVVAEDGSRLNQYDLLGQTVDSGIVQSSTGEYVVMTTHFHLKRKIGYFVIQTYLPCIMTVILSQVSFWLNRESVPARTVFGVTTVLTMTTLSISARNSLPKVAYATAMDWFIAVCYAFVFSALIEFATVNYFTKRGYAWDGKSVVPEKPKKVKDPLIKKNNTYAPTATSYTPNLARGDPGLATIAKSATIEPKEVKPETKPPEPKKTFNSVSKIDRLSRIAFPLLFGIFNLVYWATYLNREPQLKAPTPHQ
T2 sequence (P18507 whole entry): T1 sequence (P18507 whole entry)
T2 sequence (P28472 whole entry): T1 sequence (P28472 whole entry)
Description: Binding affinity to human GABAA alpha1beta3gamma2 receptor expressed in HEK293 cells assessed as GABA-induced membrane potential change preincubated for 3 mins followed by addition of GABA measured after 3 mins by FLIPR assay. It is filed as cell-based. The procedure, abridged: as §1

Series [6] in a line: Total plasma concentration in Sprague-Dawley rat at 10 mg/kg, po measured after 15 mins by LC-MS/MS analysis. It is filed as ADME, organism-based. The procedure, abridged: (§3)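 Sprague-Dawley rats (n = 3 per time point) were given 10 mg/kg p.o. Total plasma concentrations were taken at 15, 30, 60 and 120 min. Brain levels of the dosed ligand and of the carboxylic acid metabolite were taken at 60 or 120 min.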

A short description of series [7]: Total plasma concentration in Sprague-Dawley rat at 10 mg/kg, po measured after 30 mins by LC-MS/MS analysis. In kind it is ADME, organism-based. The procedure, abridged: as §3
A short description of series [8]: Total plasma concentration in Sprague-Dawley rat at 10 mg/kg, po measured after 60 mins by LC-MS/MS analysis. It is filed as ADME, organism-based. The essentials:
as §3

Series [9] in a line: Total plasma concentration in Sprague-Dawley rat at 10 mg/kg, po measured after 120 mins by LC-MS/MS analysis. In kind it is ADME, organism-based. The procedure, abridged: as §3
A short description of series [10]: Drug uptake in Sprague-Dawley rat brain at 10 mg/kg, po measured after 120 mins by LC-MS/MS analysis. It is filed as ADME, organism-based. The note with it: read-out: Drug uptake. The essentials: as §3
In series [11] the test system is Brain. The series can be described thus: Drug metabolism in Sprague-Dawley rat brain assessed as (E)-8-ethynyl-6-(pyridin-2-yl)-4H-benzo[f]imidazo[1,5-a][1,4]diazepine-3-carboxylic acid formation at 10 mg/kg, po measured after 120 mins by LC-MS/MS analysis. The conditions noted are these: in vivo, 2 h. In kind it is ADME, organism-based. The procedure, abridged:
as §3

Series [12] has as its system Mus musculus. Description: Toxicity in Swiss mouse assessed as change in motor coordination by measuring number of falls from the rotating rod at 30 mg/kg, ip administered 30 mins prior to testing measured for 2 mins by rotarod test relative to control. It is filed as organism-based. The note with it: in vivo. The essentials:
(§4)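 The same mice used for marble burying were placed on a rotarod at 4 r.p.m. for 2 min. No fall was scored success, one fall partial, and two falls failure.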

The nature of series [13]: Cytotoxicity against HEK293T cells assessed as viable cells measured after 18 hrs by CellTiter-Glo assay. It is filed as cell-based, HEK-293T. The conditions noted are these: human, read-out: LD50. The procedure, abridged:
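HEK293T cells were exposed to compound for 18 h (n = 4). Viable cells were quantified with CellTiter-Glo, and LD50 was derived.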
On the technique in general: ATP-based viability assays read luminescence as a measure of living cells.

For series [14], the system named is Mus musculus. The series can be described thus: Anxiolytic-like activity in Swiss Webster mouse marble burying model of anxiety assessed as suppression of marble burying activity at 30 mg/kg, ip administered 30 mins prior to test relative to vehicle-control. In kind it is functional, organism-based. The essentials: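 Male NIH Swiss Webster mice (n = 10) received vehicle or compound at 10 or 30 mg/kg i.p. 30 min before marble burying testing. Sedation-like behaviour was noted by observation. Analysis was ANOVA with Dunnett's test vs vehicle.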

The test system of series [15] is Mus musculus. The series can be described thus: Toxicity in Swiss mouse assessed as change in motor coordination by measuring number of falls from the rotating rod at 10 mg/kg, ip administered 30 mins prior to testing measured for 2 mins by rotarod test relative to control. It is filed as organism-based. The conditions noted are these: in vivo. The procedure, abridged: as §4
On the technique in general: Falling from the rotarod earlier than controls is read as motor impairment.

For orientation: pEC50 means −log10 of the EC50, conventionally taken in molar units. On to `C#Cc1ccc2c(c1)C(c1ccccn1)=NCc1c(C(=O)O)ncn1-2`, for which the values for the pEC50 in series [1] and in [5] were 6.33 and less than 4.70, respectively. In addition, the Stability in series [2] was determined as 96%; in [3], 93%; in series [4], 99%. For the same molecule, the concentration at 0.25 h in series [6] was determined as 248 nM. The molecule also had a concentration at 0.5 h in series [7] of 293 nM. This molecule also showed a concentration at 1 h in series [8] of 161 nM. Moreover, the concentration at 2 h was 37.5 nM in series [9] and less than 12.2 nM in [10]. Besides, the Drug metabolism in series [11] was less than 12.2 nM. Moreover, the Activity entry in series [12] is given as “Toxic”.
Turning to `C#Cc1ccc2c(c1)C(c1ccccc1)=NCc1c(C(=O)OCC)ncn1-2`, the results for the Stability in series [2], in series [3] and in series [4] were 35%, 6.3% and 36%, respectively. The Activity entry in series [12] was “Toxic”.
For the molecule `C#Cc1ccc2c(c1)C(c1ccccc1F)=NCc1c(-c3cnco3)ncn1-2`, the values for the pEC50 in series [1] and in series [5] were 7.96 and less than 4.70, respectively. Moreover, the Stability is 78% in [2], 78% in [3] and 68% in [4]. Besides, in series [13], the CC50 at 18 h stood at 61.5 µM. Besides, in [14], the outcome was Active. The Activity result in [15] is recorded as “Non-Toxic”; in series [12], “Toxic”.
For `C#Cc1ccc2c(c1)C(c1ccccc1)=NCc1c(-c3cnco3)ncn1-2`, the pEC50 in series [1] is 6.49; in series [5], less than 4.70. Besides, the Stability in series [2] is listed as 74%; in series [3] it was 73%; in series [4] it was 72%. The CC50 at 18 h in series [13] stood at 66.8 µM. The result in series [14] was Active. For the same molecule, the Activity entry in series [15] and in series [12] was “Toxic” in each case.
`C#Cc1ccc2c(c1)C(c1ccccc1F)=NCc1c(C(=O)OCC)ncn1-2`: the pEC50 in series [1] is 7.54; in series [5], less than 4.70. In addition, the Stability in series [2] stood at 6.1%; in series [3], 6.1%; in series [4], 0.5%. The Activity result in [12] is reported as “Toxic”.
For `C#Cc1ccc2c(c1)C(c1ccccn1)=NCc1c(-c3nc(C)no3)ncn1-2`, the pEC50 in [1] is 5.29; in [5], less than 4.70. Besides, the results for the Stability in series [2], in series [3] and in series [4] were 81%, 85% and 93%, respectively. Moreover, the CC50 at 18 h in [13] was more than 100 µM. In series [14], the result was Active. Moreover, the Activity entry in series [15] is “Non-Toxic”; in series [12], “Toxic”.
Take `[2H]C([2H])(C)OC(=O)c1ncn2c1CN=C(c1ccccn1)c1cc(C#C)ccc1-2`: the Stability turned out to be 95% in series [2], 63% in [3] and 77% in [4]. In addition, the concentration at 0.25 h in series [6] was less than 12.2 nM. In series [7], this molecule showed a concentration at 0.5 h of less than 12.2 nM. The concentration at 1 h in series [8] is less than 12.2 nM. Moreover, the concentration at 2 h in series [9] and in series [10] was less than 12.2 nM each time. For the same molecule, the Drug metabolism in series [11] is less than 12.2 nM. Further, the Activity entry in series [12] is “Toxic”.
